ChEMBL document CHEMBL2429803, “Animal toxicity of hairpin pyrrole-imidazole polyamides varies with the turn unit” (J Med Chem, 2013)

How the values were obtained:
[1] = tested on: Mus musculus; assay: Toxicity in C57BL/6J mouse assessed as karyomegaly in kidney at 1 mg/kg, sc administered every 3 days for a cycle of 3 injections measured 2 days post last injection; format: organism-based; parameters: dose 1 mg/kg, route subcutaneous; conditions: in vivo, 48 h
Outline: (§1)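 Male C57BL/6J mice, 8 weeks old, given 1 mg/kg sc every 3 days for three injections and sacrificed 2 days after the last one. Two mice per group fixed in 10% formalin. A veterinary pathologist, blinded, examined cecum, duodenum, heart, ileum, kidney, liver, lung, pancreas, spleen and stomach. Lesions graded mild, moderate or severe.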

[2] = tested on: Mus musculus; assay: Toxicity in C57BL/6J mouse assessed as morbidity at 1 mg/kg, sc administered every 3 days for a cycle of 3 injections; format: organism-based; parameters: dose 1 mg/kg, route subcutaneous; conditions: in vivo, 72 h
Outline: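 Male C57BL/6J mice, 3 per group, given 1 mg/kg sc every 3 days. Weight recorded on injection days. Watched for signs of duress. Humane end point was visible duress or weight loss over 15% of starting body weight.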

[3] = tested on: Mus musculus; assay: Acute toxicity in C57BL/6J mouse assessed as lesions in pancreas at 1 to 10 mg/kg, sc after 9 days; format: organism-based; parameters: dose 1-10 mg/kg, route subcutaneous; conditions: in vivo, 216 h
Outline: (§2)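 Male C57BL/6J mice, 8 weeks old, received a single sc dose (1, 3 or 10 mg/kg in 25% DMSO/saline, n = 4 per group) and were sacrificed after 9 days. Two representative animals per group were fixed in 10% formalin. Cecum, duodenum, heart, ileum, kidney, liver, lung, pancreas, spleen and stomach were examined blind by a veterinary pathologist and lesions graded mild, moderate or severe.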

[4] = tested on: Mus musculus; assay: Acute toxicity in C57BL/6J mouse assessed as milder tubular regeneration at 10 mg/kg, sc after 9 days; format: organism-based; parameters: dose 10 mg/kg, route subcutaneous; conditions: in vivo, 216 h; outline: as §2
[5] = tested on: Mus musculus; assay: Acute toxicity in C57BL/6J mouse assessed as lesions in GI tract at 1 to 10 mg/kg, sc after 9 days; format: organism-based, Gastrointestinal tract; parameters: dose 1-10 mg/kg, route subcutaneous; conditions: in vivo, 216 h; outline: as §2
[6] = tested on: Mus musculus; assay: Acute toxicity in C57BL/6J mouse assessed as weight loss at 10 mg/kg, sc after 9 days; format: organism-based; parameters: dose 10 mg/kg, route subcutaneous; conditions: in vivo, 216 h
Outline: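 Male C57BL/6J mice, 8 weeks old, were acclimated 3 days and then given a single sc injection of 1, 3 or 10 mg/kg in 25% DMSO/saline vehicle (up to 200 μL), n = 4 per group. Weight, behaviour and appearance were monitored daily for 9 days before sacrifice. The humane end point was visible duress or weight loss over 15% of the original.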

[7] = tested on: Mus musculus; assay: Toxicity in C57BL/6J mouse assessed as epithelial necrosis and apoptosis in kidney at 1 mg/kg, sc administered every 3 days for a cycle of 3 injections measured 2 days post last injection; format: organism-based; parameters: dose 1 mg/kg, route subcutaneous; conditions: in vivo, 48 h; outline: as §1
[8] = Metabolic stability in human liver microsomes after 1 hr by LC/MS/MS analysis; format: ADME, Microsome; conditions: read-out: Stability
Outline: (§3)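 Compound incubated at 37 °C for 60 min with 1 mg/mL human or mouse liver microsomes in 100 mM KH2PO4, 3 mM MgCl2, pH 7.4, with 2 mM NADPH or without it. Stopped with ice-cold methanol, then precipitate removed. Analyzed by LC/MS/MS as % remaining versus time zero. Duplicates.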

[9] = tested on: Mus musculus; assay: Acute toxicity in C57BL/6J mouse assessed as lesions in heart at 1 to 10 mg/kg, sc after 9 days; format: organism-based; parameters: dose 1-10 mg/kg, route subcutaneous; conditions: in vivo, 216 h; outline: as §2
[10] = Metabolic stability in human liver microsomes after 1 hr by LC/MS/MS analysis in presence of NADPH; format: ADME, Microsome; conditions: read-out: Stability; outline: as §3
[11] = tested on: Mus musculus; assay: Acute toxicity in C57BL/6J mouse assessed as lesions in lungs at 1 to 10 mg/kg, sc after 9 days; format: organism-based; parameters: dose 1-10 mg/kg, route subcutaneous; conditions: in vivo, 216 h; outline: as §2
[12] = tested on: Mus musculus; assay: Toxicity in C57BL/6J mouse assessed as mild multifocal hepatocellular necrosis and apoptosis in liver at 1 mg/kg, sc administered every 3 days for a cycle of 3 injections measured 2 days post last injection; format: organism-based; parameters: dose 1 mg/kg, route subcutaneous; conditions: in vivo, 48 h; outline: as §1
[13] = tested on: Mus musculus; assay: Acute toxicity in C57BL/6J mouse assessed as diffuse hepatocellular necrosis and apoptosis at 3 to 10 mg/kg, sc after 9 days; format: organism-based; parameters: dose 3-10 mg/kg, route subcutaneous; conditions: in vivo, 216 h; outline: as §2
[14] = tested on: Mus musculus; assay: Toxicity in C57BL/6J mouse assessed as weight loss at 10 mg/kg, sc; format: organism-based; parameters: dose 10 mg/kg, route subcutaneous; conditions: in vivo
Outline: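 Single sc injection in 25% DMSO/saline to 8-week-old male C57BL/6J mice acclimated 3 days; groups of four receiving 1, 3 or 10 mg/kg. Weight monitored daily for 9 days, then sacrifice; euthanasia on visible duress or weight loss beyond 15% of original body weight.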

[15] = Metabolic stability in mouse liver microsomes after 1 hr by LC/MS/MS analysis; format: ADME, Microsome; conditions: read-out: Stability; outline: as §3
[16] = tested on: Mus musculus; assay: Acute toxicity in C57BL/6J mouse at 10 mg/kg, sc after 9 days; format: organism-based; parameters: dose 10 mg/kg, route subcutaneous; conditions: in vivo, 216 h
Outline: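 Single sc injection in male 8-week-old C57BL/6J mice (1, 3 or 10 mg/kg in 25% DMSO/saline; n = 4 per group), followed for 9 days with daily weighing, then sacrifice. Toxicity was assessed by blinded histopathology of two mice per group and by blinded serum ALT, AST, total bilirubin, BUN and creatinine from retroorbital blood of all mice.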

[17] = tested on: Mus musculus; assay: Toxicity in C57BL/6J mouse assessed as weight loss at 1 mg/kg, sc administered every 3 days for a cycle of 3 injections; format: organism-based; parameters: dose 1 mg/kg, route subcutaneous; conditions: in vivo, 72 h
Outline: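 8-week-old male C57BL/6J mice, acclimated 3 days, groups of three, dosed sc in 25% DMSO/saline vehicle once every 3 days, sacrificed 2 days after the last injection. Body weight recorded on injection days and at end point; humane end point set at visible duress or >15% loss of original body weight.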

[18] = tested on: Mus musculus; assay: Acute toxicity in C57BL/6J mouse assessed as karyomegaly at 10 mg/kg, sc after 9 days; format: organism-based; parameters: dose 10 mg/kg, route subcutaneous; conditions: in vivo, 216 h; outline: as §2
[19] = tested on: Mus musculus; assay: Acute toxicity in C57BL/6J mouse assessed as lesions in stomach at 1 to 10 mg/kg, sc after 9 days; format: organism-based; parameters: dose 1-10 mg/kg, route subcutaneous; conditions: in vivo, 216 h; outline: as §2
[20] = Metabolic stability in mouse liver microsomes after 1 hr by LC/MS/MS analysis in presence of NADPH; format: ADME, Microsome; conditions: read-out: Stability; outline: as §3
[21] = tested on: Mus musculus; assay: Acute toxicity in C57BL/6J mouse assessed as hepatocellular necrosis and apoptosis at 3 mg/kg, sc after 9 days; format: organism-based; parameters: dose 3 mg/kg, route subcutaneous; conditions: in vivo, 216 h; outline: as §2
[22] = tested on: Mus musculus; assay: Toxicity in C57BL/6J mouse assessed as mild tubular attenuation in kidney at 1 mg/kg, sc administered every 3 days for a cycle of 3 injections measured 2 days post last injection; format: organism-based; parameters: dose 1 mg/kg, route subcutaneous; conditions: in vivo, 48 h; outline: as §1

## CN(CCCNC(=O)c1cccc(C(=O)O)c1)CCCNC(=O)c1cc(NC(=O)c2cc(NC(=O)c3cc(NC(=O)c4nc(NC(=O)[C@H](N)CCNC(=O)c5cc(NC(=O)c6cc(NC(=O)c7cc(NC(=O)c8nccn8C)cn7C)cn6C)cn5C)cn4C)cn3C)cn2C)cn1C
[1]
  Activity: Toxic
[2]
  Activity: Non-toxic
[3]
  Activity: Non-toxic
[4]
  Activity: Toxic
[5]
  Activity: Non-toxic
[6]
  Activity: Toxic
[7]
  Activity: Toxic
[8]
  remaining at 1 h: > 90%
[9]
  Activity: Non-toxic
[10]
  remaining at 1 h: > 90%
[11]
  Activity: Non-toxic
[12]
  Activity: Toxic
[13]
  Activity: Toxic
[14]
  Activity: > 15%
[15]
  remaining at 1 h: > 90%
[16]
  Activity: Non-toxic
[17]
  Activity: Non-toxic
[18]
  Activity: Toxic
[19]
  Activity: Non-toxic
[20]
  remaining at 1 h: > 90%
[21]
  Activity: Toxic
[22]
  Activity: Toxic
